Experimental data taken from PubChem BioAssay AID465 (The Scripps Research Institute Molecular Screening Center, 2006).
In all, about 62,000 compounds went through this assay and about 130 (0.21%) were called active. The sample as a whole holds a higher share of actives than the screen did. Unmarked numbers belong to inactive results.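 How the source made its calls: active means inhibition above the mean of all tested compounds plus 3 SD (cut at about 40% in these data); inactive means the rest.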

test: inhibitors of PMA/ionomycin-induced NF-kB reporter, primary screen, antigen receptor NF-kB inhibitor project, cell-based, HEK-293 luciferase reporter, luminescence (AID 465); settings: HEK-293 NF-kB luciferase reporter, at 3 µM, stronger effect = higher value;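 further: 0% = stimulated DMSO wells and 100% = 10 µM reference inhibitor 5653914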
Procedure, shortened: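 System: NF-kB luciferase reporter HEK-293 cells | Replication: Single test | Control set: DMSO vs reference inhibitor | Evaluation: % inhibition | Schedule: 1 h pretreatment, 16 h stimulation, 37 °C | Probe or stimulus: PMA with ionomycin | Compound dosing: One dose, 3 µM | Detection: Luciferase luminescence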

For `Cc1nnc(SCC(=O)N(C(C)C)C(C)C)nc1C`, which inhibition is on record?
Its inhibition is 6.1%.

With `CCOC(=O)Cc1csc(NC(=O)CN(C)S(=O)(=O)c2ccc3c(c2)CCC(=O)N3)n1` as the compound, how does the inhibition read?
Its inhibition is 0.2%.

For `Cc1cc(C)c(S(=O)(=O)NCCCN2CCOCC2)cc1Br`, which inhibition is on record?
The inhibition was 11.3%.

Which inhibition does the source give for `CCOC(=O)CNC(=O)c1nn(-c2cccc(OC)c2)c(=O)c2ccccc12` here?
The inhibition was 5.1%.

For `Cc1ccc(-c2noc(CCC(N)=O)n2)cc1`, which inhibition is on record?
The inhibition was 19.8%.

With `CCc1cc(=O)oc2cc(OCC(=O)N3CCCc4ccccc43)ccc12` as the compound, how does the inhibition read?
Its inhibition is 12.9%.

Which inhibition does the source give for `COC(=O)[C@H](C(C)C)n1c(C)c(C(C)=O)c(C(C)=O)c1C` here?
The inhibition was -9.6%.

For `O=C(CN1CCN(C(=O)c2ccco2)CC1)Nc1ccc(Cl)c(C(F)(F)F)c1`, which inhibition is on record?
The inhibition was 3.2%.

With `CCOCCc1c(O)nc(SCC(=O)NCc2ccco2)[nH]c1=O` as the compound, how does the inhibition read?
Its inhibition is 2.4%.

With `CC(CCO)Nc1nc2c([nH]1)c(=O)n(C)c(=O)n2C` (stereo not drawn) as the compound, how does the inhibition read?
Its inhibition is 22.2%.

With `CCN(CC)S(=O)(=O)c1ccc2nc(COC(=O)c3n[nH]c4ccccc34)[nH]c2c1` as the compound, how does the inhibition read?
Its inhibition is 12.4%.

With `COc1ccc(-c2nnn(CC(=O)N(CCO)C(C(=O)NC3CCCC3)c3ccc(F)cc3)n2)cc1` (stereo not drawn) as the compound, how does the inhibition read?
The inhibition was 24%.

For `O=P(c1cccs1)(c1cccs1)c1cccs1`, which inhibition is on record?
Its inhibition is 22.9%.

For `Cc1ccnc(N2CCN(C(=O)CSc3nc4ccccc4nc3N3CCCCC3)CC2)c1`, which inhibition is on record?
Its inhibition is 5.5%.

Which inhibition does the source give for `Fc1ccc(Cn2nnnc2C(c2cccs2)N2CCCCCC2)cc1` (stereo not drawn) here?
The inhibition was 9.2%.

With `O=C(Nn1cnc2ccccc2c1=O)c1ccc(F)cc1Cl` as the compound, how does the inhibition read?
Its inhibition is -16.4%.

With `CCC(C)(C)n1nnnc1C(c1ccccc1OC)N1CCSCC1` (stereo not drawn) as the compound, how does the inhibition read?
The inhibition was 9.6%.

Which inhibition does the source give for `Cc1cc(C(=O)OCC(=O)NCc2ccco2)c(C)n1-c1ccccc1` here?
The inhibition was 41.7% (active).

Which inhibition does the source give for `COc1ccc(C)cc1NC(=O)c1[nH]c(C)c(C(C)=O)c1C` here?
Its inhibition is 8.7%.

Which inhibition does the source give for `CC(=O)OC(C(=O)NCCc1ccccc1)c1cccnc1` (stereo not drawn) here?
Its inhibition is 15.3%.

Which inhibition does the source give for `COc1ccc(OC)c(NC(=O)CSc2nc3cccnc3n2C)c1` here?
Its inhibition is 18.9%.

Which inhibition does the source give for `CCOc1ccc(OCc2ccc(C(=O)Nc3cccc(C)n3)o2)cc1` here?
Its inhibition is -17.7%.

For `CCC(c1nnnn1C1CCCC1)N(Cc1cccs1)Cc1cc2cccc(C)c2[nH]c1=O` (stereo not drawn), which inhibition is on record?
The inhibition was 1.1%.

Which inhibition does the source give for `CCCn1cc(SCC(N)=O)c2ccccc21` here?
Its inhibition is 2.8%.

With `O=C1NC(Nc2nc3ccccc3s2)(C(F)(F)F)C(=O)N1C1CCCCC1` (stereo not drawn) as the compound, how does the inhibition read?
The inhibition was 50.1% (active).

For `COC(=O)NC1(C(F)(F)F)NC(=O)N(C2CCCCC2)C1=O` (stereo not drawn), which inhibition is on record?
The inhibition was 9.8%.

Which inhibition does the source give for `CCOC(=O)N1CCN(C(=O)CN(c2ccc(C)c(C)c2)S(=O)(=O)c2ccccc2)CC1` here?
Its inhibition is 10.2%.

For `Cc1c(C(=O)N2CC(C)OC(C)C2)sc2nc(-c3ccccc3)cn12` (stereo not drawn), which inhibition is on record?
Its inhibition is -1.4%.

Which inhibition does the source give for `CCOC(=O)N1CCN(S(=O)(=O)c2ccc(C(=O)Nc3ccc(F)cc3F)cc2)CC1` here?
The inhibition was 17.4%.

Which inhibition does the source give for `COc1ccc2c(Cl)c(-c3nnco3)sc2c1` here?
Its inhibition is 26.5%.

For `COc1cccc2c(C)c(C(=O)O)[nH]c12`, which inhibition is on record?
Its inhibition is 48.7% (active).

For `Cc1nc2ccc(S(=O)(=O)NCC(=O)O)cc2s1`, which inhibition is on record?
The inhibition was -0.6%.

For `CCN1C(=O)C(C(=O)NC(C)c2ccccc2)C2CC1(C)Oc1ccccc12` (stereo not drawn), which inhibition is on record?
The inhibition was 14.7%.

Which inhibition does the source give for `Cc1cccc2cc(CN(Cc3cccs3)C(c3nnnn3C3CCCC3)C(C)C)c(=O)[nH]c12` (stereo not drawn) here?
The inhibition was 42% (active).

Which inhibition does the source give for `Cn1nnnc1SCC(=O)N1CCN(Cc2ccccc2)CC1` here?
Its inhibition is 10.7%.

With `CCOC(=O)c1cnc(SCC(=O)NCc2ccco2)nc1N` as the compound, how does the inhibition read?
Its inhibition is -2%.

With `CC(=O)Nc1ccc(NS(=O)(=O)c2cc(C)sc2C)cc1` as the compound, how does the inhibition read?
Its inhibition is 11.3%.

Which inhibition does the source give for `O=C(NCCCN1CCN(C2CCCCC2)CC1)Nc1ccccc1C(F)(F)F` here?
Its inhibition is 7.8%.

Which inhibition does the source give for `CCCCC(CC)C(=O)Nc1ccc(Cl)cn1` (stereo not drawn) here?
The inhibition was -0.6%.

For `Cc1ccc(-c2noc(CCC(=O)Nc3ccccc3N3CCN(C)CC3)n2)cc1`, which inhibition is on record?
The inhibition was -2%.

Which inhibition does the source give for `C=CCc1cccc2cc(C(=O)N3CCN(C(=O)OCC)CC3)c(=O)oc12` here?
Its inhibition is -6.7%.

For `CC1CCCCC1NC(=O)CCS(=O)(=O)c1cccc2nonc12` (stereo not drawn), which inhibition is on record?
The inhibition was 10.9%.

With `O=C(c1ccc2c(c1)OCCO2)C1CCN(S(=O)(=O)c2cccc(F)c2)CC1` as the compound, how does the inhibition read?
Its inhibition is 6.7%.

With `Cc1ccsc1C(=O)OCC(=O)c1cc(C)n(CC2CCCO2)c1C` (stereo not drawn) as the compound, how does the inhibition read?
The inhibition was 55.2% (active).

With `O=C(CN1C2CCC1CC(NC(=O)C1CC1)C2)NCc1ccccc1` (stereo not drawn) as the compound, how does the inhibition read?
The inhibition was 7.7%.

Which inhibition does the source give for `CCC(=O)Nc1cccc(NC(=O)CSc2nnc(-c3ccc(NS(C)(=O)=O)cc3)n2C)c1` here?
The inhibition was 1.5%.

Which inhibition does the source give for `Cc1ccc2nc(S(=O)(=O)O)[nH]c2c1` here?
The inhibition was 13.2%.

With `O=c1ccc2cc(S(=O)(=O)N3CCN(c4ccccc4)CC3)ccc2o1` as the compound, how does the inhibition read?
The inhibition was 10.7%.

With `CCCCc1nc2c(=O)[nH]c3ccccc3c2o1` as the compound, how does the inhibition read?
The inhibition was 7.6%.

For `NC(=O)C1CC=CCC1C(=O)OCC(Cl)=C(Cl)Cl` (stereo not drawn), which inhibition is on record?
Its inhibition is 0.1%.

For `CCOC(=O)CSc1nncc2ccc(OC)c(OC)c12`, which inhibition is on record?
The inhibition was 2%.

Which inhibition does the source give for `COC(=O)[C@H](C)NC(=O)Nc1ccc(OC(F)(F)F)cc1` here?
Its inhibition is 11.6%.

With `CC(C)CCn1c(CN(C)Cc2ccccc2)nc2c1c(=O)n(C)c(=O)n2C` as the compound, how does the inhibition read?
The inhibition was 10.4%.

For `Cn1c(=O)c2c(nc(SCCNS(=O)(=O)c3ccccc3)n2C)n(C)c1=O`, which inhibition is on record?
The inhibition was 11.9%.

With `Cc1nn(-c2ccccc2)c(C)c1C(=O)OCC(=O)NC(=O)NC1CCCCC1` as the compound, how does the inhibition read?
Its inhibition is 8.4%.

With `C/C(=C\C(=O)c1cccnc1)Nc1ccc(C)c(C)c1` as the compound, how does the inhibition read?
Its inhibition is -5%.

With `Cc1ccsc1C(=O)OCC(=O)c1cc2ccccc2o1` as the compound, how does the inhibition read?
The inhibition was 3.8%.

Which inhibition does the source give for `CC(=O)Nc1ccc(S(=O)(=O)N2CCCC2C(=O)O)cc1` (stereo not drawn) here?
Its inhibition is 6.9%.

Which inhibition does the source give for `O=P(O)(CN1CCCCC1)CN1CCCCC1` here?
The inhibition was 4.4%.

For `Cc1nnc(Sc2nc3c(c(=O)[nH]c(=O)n3C)n2Cc2ccccc2)s1`, which inhibition is on record?
The inhibition was -1.3%.

Which inhibition does the source give for `COCCCN1C(=O)C(=O)/C(=C(/O)c2ccc3c(c2)CC(C)O3)C1c1cccnc1` (stereo not drawn) here?
The inhibition was 7.3%.

For `O=C(Cc1c(F)cccc1Cl)N1CCN(C(=O)c2ccco2)CC1`, which inhibition is on record?
Its inhibition is 10.7%.

For `CCOc1cc(C(=O)N2CCc3cc(OC)c(OC)cc3C2)ccc1OC(F)F`, which inhibition is on record?
The inhibition was 31.7%.
